ASAP1 GAP inh – ASAP1 ArfGAP inhibition | Q9ULH1 | ASAP1-stimulated ARF1 GTP hydrolysis, GDP FP detection | inhibition, % at 16.5 µM | actives 0.19% (n = 360,000); in the data active means inhibition above about 25%
Statin myotox sup – suppressors of simvastatin-induced myotoxicity in C2C12 myotubes. ATP luminescence, 48 h; scaled: DMSO 0, geranylgeraniol control 100. rescue of ATP level, % at 7.49 µM. actives 0.78% (n = 330,000);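 active means mean ATP rescue above about 67%, or every replicate alone reaching that limit, limit read from the data, passing the limit was not always enough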;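 further: myotubes were challenged with 10 µM simvastatin during compound exposure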
ARFGAP1 inhibitor – rat ARFGAP1 inhibition | Q62848 | Arfgap1-stimulated ARF1 GTP hydrolysis, GDP FP detection | inhibition, % at 16.5 µM | actives 0.26% (n = 360,000) | AID 651572;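 active means inhibition above a per-plate limit, mean inhibition of low control wells plus 3 SD, cut at about 25% in these data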
Target sequence (Q62848 1-136 limits assumed): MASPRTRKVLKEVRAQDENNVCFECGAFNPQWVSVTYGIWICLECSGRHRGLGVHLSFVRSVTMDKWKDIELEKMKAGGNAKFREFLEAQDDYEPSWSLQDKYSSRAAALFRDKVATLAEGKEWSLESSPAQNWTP
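System: truncated rat Arfgap1 GAP domain / Benchmarks: high control wells lacking Arfgap1, low control full reaction with DMSO / Times: compound-enzyme preincubation 20 min, reaction 120 min, detection 60 min, 25 °C / Repeats: one replicate per compound / Also added: human ARF1(Δ1-17)-GTP substrate / Measured by: Tracer-displacement fluorescence polarization with EDTA stop, 620/688 nm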
A3A deaminase – blocks human APOBEC3A ssDNA deamination; P31941; recombinant A3A, FAM/TAMRA ssDNA deamination fluorescence; inhibition, % at 20 µM; actives 0.41% (n = 330,000); AID 493011;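 active means at least 40% inhibition at 20 µM here, with at most 30% in a related deaminase screen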
Target sequence (P31941 whole entry, looked up): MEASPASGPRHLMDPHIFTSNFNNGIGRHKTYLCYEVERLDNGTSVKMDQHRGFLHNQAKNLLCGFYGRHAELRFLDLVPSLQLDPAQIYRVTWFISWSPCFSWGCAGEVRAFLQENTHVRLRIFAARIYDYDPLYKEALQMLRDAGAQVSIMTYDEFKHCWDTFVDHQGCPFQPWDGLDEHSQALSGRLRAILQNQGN
A3G deaminase – blocks human APOBEC3G single-stranded DNA deamination. inhibition, % at 20 µM. recombinant A3G, ssDNA deamination FAM/TAMRA fluorescence. actives 0.28% (n = 330,000). Q9HC16;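 active means inhibition of at least 40% at 20 µM, with no more than 30% in the related APOBEC3A deaminase screen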
SUMO Mot1 rescue – blocks SUMOylation pathway, rescuing yeast Mot1-301 growth. AID 2716. actives 1% (n = 320,000). S. cerevisiae Mot1-301 growth rescue, ATP luminescence, 38.5C; percent above DMSO median, 100 means doubled. growth rescue, % at 18.8 µM;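 active means every valid replicate shows activation above 250% relative to neutral control wells; inactive means the rest, any valid replicate at or below 250%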
Hits are given with their value; n = inactive; x = no result shown. Compounds with a hit are over-represented: about 2.1% of the library has one in this group of screens.

SMILES	ASAP1 GAP inh	Statin myotox sup	ARFGAP1 inhibitor	A3A deaminase	A3G deaminase	SUMO Mot1 rescue
Cc1noc(C)c1NC(=O)Nc1ccc2c(c1)CC(=O)N([C@H](C)CO)C[C@H](C)[C@@H](CN(C)Cc1ccc(Oc3ccccc3)cc1)O2	x	103	x	x	x	x
Cc1cc(O)cc(O)c1C(=O)Cc1cscn1	n	n	n	n	n	353
C[C@@H]1CN([C@H](C)CO)C(=O)Cc2cc(NC(=O)Cc3cn(C)c4ccccc34)ccc2O[C@H]1CN(C)Cc1ccc(-c2ccccc2)cc1	x	93	x	x	x	x
C[C@H](CO)N1C[C@H](C)[C@@H](CN(C)C)Oc2ccc(NC(=O)CCCN(C)C)cc2CC1=O	x	n	x	x	x	x
COc1cc2c(cc1OC)-c1n[nH]c(=S)n1C(C)(C)C2	n	n	n	n	48	n
CCOC(=O)c1nn(-c2ccc(F)cc2)c(C)c1C(C)=O	n	74	n	n	n	n
C[C@H]1CN([C@@H](C)CO)C(=O)c2cc(NS(C)(=O)=O)ccc2O[C@@H]1CN(C)S(=O)(=O)c1cccs1	x	n	x	x	x	x
COC(=O)C1=C(C)NC(C)=C(C(=O)OC)C1c1ccc(-c2cccc([N+](=O)[O-])c2)o1	n	n	n	n	n	n
COc1ccc(C(=O)N2CCc3cc(OC)c(OC)cc3C2)cc1OC	n	122	n	n	n	n
COc1ccccc1OCC(=O)NC1CCCc2ccccc21 (stereo not given)	n	n	n	n	n	n
C[C@@H]1CN([C@H](C)CO)C(=O)c2cc(C3=CCCCC3)cnc2O[C@@H]1CN(C)C(=O)Nc1cccc(F)c1	x	n	x	x	x	x
CC(C)N1CCN(c2ccc(OC[C@H]3CO[C@](Cn4cncn4)(c4ccc(Cl)cc4Cl)O3)cc2)CC1	n	n	n	n	n	269.2
C[C@H](CO)N1C[C@H](C)[C@@H](CN(C)CC2CCCCC2)Oc2ccc(NS(=O)(=O)c3ccc(Cl)cc3)cc2CC1=O	x	122.7	x	x	x	x
CN1C(=O)c2cc(NC(=O)C3CC3)ccc2OC[C@@H]2O[C@@H](CC(=O)NCc3cccc(F)c3)CC[C@@H]21	x	n	x	x	x	x
CC(C)NC(=O)Nc1ccc2c(c1)C(=O)N([C@@H](C)CO)C[C@H](C)[C@H](CN(C)Cc1ccccc1)O2	x	77	x	x	x	x
C=C(C)Cn1c(CCCNC(=O)C(C)(C)C)nc2ccccc21	n	154	n	n	n	n
CN(C)CCCNc1nc(N)c([N+](=O)[O-])c(NCCO)n1	n	87	n	n	n	n
Cc1ccc(O)c(C2=NNC(O)(C(F)(F)F)C2)c1 (stereo not given)	n	x	n	n	n	340.4
COc1ccc(C2C(C(C)=O)=C(O)C(=O)N2CCCn2ccnc2)cc1 (stereo not given)	n	n	n	n	n	n
COc1ccc(C(=O)NCCc2cnc[nH]2)cc1OC	n	n	n	n	n	282
O=C(NCC[C@@H]1CC[C@H](NS(=O)(=O)c2cccc(F)c2)[C@@H](CO)O1)c1cnccn1	x	n	x	x	x	x
C[C@H]1CN([C@@H](C)CO)C(=O)Cc2cc(NC(=O)Nc3ccc4c(c3)OCO4)ccc2O[C@@H]1CN(C)Cc1ccc(-c2ccccc2)cc1	x	76	x	x	x	x
C=CCN1c2ccccc2[C@]23C[C@@H](C(=O)OC)N(C(C)=O)C2=NC(C(=O)OC)=C(C(=O)OC)[C@H]13	n	n	n	n	n	n
CCCSC1=N/C(=C\c2ccsc2)C(=O)S1	n	103.4	n	n	n	n
C[C@H]1CN([C@@H](C)CO)S(=O)(=O)c2ccc(C#Cc3ccccc3)cc2O[C@@H]1CN(C)S(=O)(=O)c1cn(C)cn1	x	n	x	x	x	x
SMILES	ASAP1 GAP inh	Statin myotox sup	ARFGAP1 inhibitor	A3A deaminase	A3G deaminase	SUMO Mot1 rescue
CC(=O)C(C(C)=O)C1(O)C(=O)c2ccccc2C1=O	27.2	n	31.5	n	n	n
O=C(c1cc([N+](=O)[O-])cc([N+](=O)[O-])c1)N(c1ccccn1)c1ccccn1	n	x	n	n	n	n
CO[C@H]1CN(C)C(=O)c2ccc(NC(C)=O)cc2OC[C@@H](C)N(Cc2ccncc2)C[C@H]1C	x	n	x	x	x	x
COc1ccc(C(=O)N2CCC(C(=O)Nc3ccc4c(c3)OCCO4)CC2)cc1	n	86	n	n	n	n
O=C(COC(=O)c1ccccc1NC(=O)c1ccco1)Nc1ncc(Cl)cc1Cl	n	94.1	n	n	n	n
O=C(C[C@@H]1C[C@H]2c3cc(NC(=O)Nc4ccccc4F)ccc3O[C@H]2[C@H](CO)O1)NCc1cc(F)ccc1F	x	n	x	x	x	x
O=C(C[C@H]1CC[C@@H](NC(=O)Nc2ccc3c(c2)OCO3)[C@@H](CO)O1)NCc1ccc(Cl)cc1	x	n	x	x	x	x
C[C@H]1CN([C@@H](C)CO)C(=O)c2cccc(NS(=O)(=O)c3cccs3)c2O[C@@H]1CN(C)C(=O)Nc1ccc(C(F)(F)F)cc1	x	86	x	x	x	x

High-throughput results as filed in PubChem BioAssay.
